Measured values reported in ChEMBL document CHEMBL1140975, “Synthesis and antimalarial activity of carbamate and amide derivatives of 4-anilinoquinoline” (Eur J Med Chem, 2008).
Active and inactive are the calls of the source. The rule behind the calls is not given here.

Columns and labels:
Mus musculus = species: Mus musculus; experiment: Toxicity in Plasmodium berghei ANKA 65 infected Swiss CD1 mice (Mus musculus); assay type: organism-based; conditions: in vivo
[1] = Selectivity index, ratio of IC50 for human MRC5 cells to IC50 for chloroquine-resistant Plasmodium falciparum FcB1R/Colombia; assay type: toxicity, cell-based; conditions: read-out: Ratio CC50/IC50
Outline: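 SI is CC50 on MRC-5 over IC50 against FcB1R. MRC-5 cells were seeded at 5000 per well and treated after 24 h with two-fold dilutions in RPMI + 5% FCS (DMSO <0.5%). Incubation was 7 days at 37 °C, 5% CO2. Read-out was MTT, as % reduction of absorbance at 540 nm versus untreated cultures. CC50 is the concentration giving 50% cytotoxicity.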

Plasmodium berghei [2] = experiment: Antimalarial activity as increased MST in Plasmodium berghei ANKA 65 infected Swiss CD1 mice (Mus musculus) at 40 mg/kg peroral dose day 1 followed by intraperitoneal dose for 4 days; assay type: functional
Outline: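 Female Swiss CD-1 mice, four weeks old, 20-25 g, three per group. Infected ip with about 10^7 P. berghei ANKA 65 parasitized erythrocytes from a donor mouse. Dosed orally at 40 mg/kg in 100% DMSO at infection, then ip for the following 4 days. Controls were infected DMSO-dosed mice. Excess MST is the percent prolongation of mean survival time over controls.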

Plasmodium falciparum [3] = experiment: Antimalarial activity after 24 hrs against chloroquine-resistant Plasmodium falciparum FcB1R/Colombia by [3H]hypoxanthine uptake; assay type: functional, organism-based
Outline: (§1)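 Asynchronous P. falciparum cultures on human erythrocytes (1% parasitaemia, 1% final haematocrit) exposed to serial dilutions of drug for 24 h at 37 °C, then [3H]hypoxanthine added for another 24 h. Cells freeze-thawed, harvested onto glass-fibre filters and scintillation counted. Incorporation compared with drug-free control on the same plate. IC50 taken from concentration-response curve, mean ± SD of independent experiments. DMSO ≤0.1%.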

Plasmodium berghei [4] = experiment: Antimalarial activity as reduced parasitaemia in Plasmodium berghei ANKA 65 infected Swiss CD1 mice (Mus musculus) at 40 mg/kg/day peroral dose then intraperitoneal for 4 days; assay type: functional; parameters: scale not given: the % may be the effect or the level left; conditions: route oral
Outline: (§2)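 Female Swiss CD-1 mice (4 weeks old, 20–25 g), three per group, infected intraperitoneally with about 10⁷ P. berghei ANKA 65-parasitized erythrocytes from an infected donor. The first dose was given orally in 100% DMSO at infection, then intraperitoneally on the following 4 days. Infected DMSO-dosed mice served as controls. Read-outs were parasitaemia reduction at day 4 and excess MST, the % prolongation of mean survival time versus controls.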

Plasmodium berghei [5] = experiment: Antimalarial activity as increased mean survival time in Plasmodium berghei ANKA 65 infected Swiss CD1 mice (Mus musculus) at 10 mg/kg peroral dose day 1 with intraperitoneal dose over 4 days; assay type: functional, organism-based; parameters: dose 10 mg/kg; outline: as §2
[6] = Cytotoxicity against human MRC5 cells after 7 days by MTT assay; assay type: cell-based
Outline: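 MRC-5 human embryonic lung cells were seeded at 5000 per well and washed after 24 h. Two-fold drug dilutions were added in RPMI + 5% FCS, with final DMSO below 0.5%. Plates were held at 37 °C in 5% CO₂ for 7 days. MTT absorbance at 540 nm was compared with untreated controls. CC₅₀ is the concentration causing 50% cytotoxicity.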

Plasmodium falciparum [7] = experiment: Antimalarial activity after 24 hrs against chloroquine-resistant Plasmodium falciparum K1/Thailand by [3H]hypoxanthine uptake; assay type: functional, organism-based; outline: as §1
Plasmodium falciparum [8] = experiment: Antimalarial activity against chloroquine-sensitive Plasmodium falciparum THAI/Thailand as [3H]hypoxanthine uptake after 24 hrs by semi-automated micro dilution; assay type: functional, organism-based; outline: as §1
Plasmodium berghei [9] = experiment: Antimalarial activity as reduced parasitaemia in Plasmodium berghei ANKA 65 infected Swiss CD1 mice (Mus musculus) at 10 mg/kg/day peroral dose then intraperitoneal dose for 4 days; assay type: functional; parameters: scale not given: the % may be the effect or the level left; conditions: route oral; outline: as §2

Compound	selectivity ratio [1]	IC50 (Plasmodium falciparum [3]) [nM]	CC50 at 168 h [6] [nM]	also measured
O=C(CN1CCCCC1)Nc1cc(CNCCN2CCOCC2)cc(Nc2ccnc3cc(Cl)ccc23)c1	406	7.9		Activity (Mus musculus): Non-toxic; Activity (Plasmodium berghei [2]): Active; Activity (Plasmodium berghei [4]): 100%
O=C(CN1CCCCC1)Nc1cc(COC(=O)CCN2CCCCC2)cc(Nc2ccnc3cc(Cl)ccc23)c1	158			
CCN(CC)Cc1cc(Nc2ccnc3cc(Cl)ccc23)ccc1O.Cl	2500	4.8	12000	Activity (Mus musculus): Non-toxic; Activity (Plasmodium berghei [5]): Active; IC50 (Plasmodium falciparum [7]): 9.4 nM; IC50 (Plasmodium falciparum [8]): 4.6 nM; Activity (Plasmodium berghei [9]): 100%
CCN(CC)CCCC(C)Nc1ccnc2cc(Cl)ccc12 (stereo unspecified) [CHLOROQUINE]			50000	Activity (Mus musculus): Non-toxic; Activity (Plasmodium berghei [5]): Active; Activity (Plasmodium berghei [9]): 100%
CN(C)CCNC(=O)OCc1cc(NC(=O)CN2CCCCC2)cc(Nc2ccnc3cc(Cl)ccc23)c1	304	10.2	3100	
CN(C)CCNCc1cc(NC(=O)CN2CCCCC2)cc(Nc2ccnc3cc(Cl)ccc23)c1	1150			
CN1CCN(C(=O)c2cc(NC(=O)CN3CCCCC3)cc(Nc3ccnc4cc(Cl)ccc34)c2)CC1	833	19.2	16000	Activity (Mus musculus): Non-toxic; IC50 (Plasmodium falciparum [7]): 51.2 nM; IC50 (Plasmodium falciparum [8]): 38.4 nM; Activity (Plasmodium berghei [2]; route oral): 150%; Activity (Plasmodium berghei [4]): 99.96%
O=C(CN1CCCCC1)Nc1cc(COC(=O)NCCN2CCOCC2)cc(Nc2ccnc3cc(Cl)ccc23)c1	> 259	48.3	> 12500	IC50 (Plasmodium falciparum [7]): 19.4 nM; IC50 (Plasmodium falciparum [8]): 38.6 nM
O=C(CN1CCCCC1)Nc1cc(COC(=O)NCc2ccccc2)cc(Nc2ccnc3cc(Cl)ccc23)c1	> 347	36	> 12500	
CCN(CC)CCCCC(=O)OCc1cc(NC(=O)CN2CCCCC2)cc(Nc2ccnc3cc(Cl)ccc23)c1	89			
O=C(CN1CCCCC1)Nc1cc(Nc2ccnc3cc(Cl)ccc23)cc(C(=O)N2CCCCC2)c1	> 112	286	> 32000	
O=C(CN1CCCCC1)Nc1cc(COC(=O)CN2CCCCC2)cc(Nc2ccnc3cc(Cl)ccc23)c1	231			
O=C(CN1CCCCC1)Nc1cc(CO)cc(Nc2ccnc3cc(Cl)ccc23)c1	281		12500	Activity (Mus musculus): Non-toxic; Activity (Plasmodium berghei [2]; route oral): 110%; Activity (Plasmodium berghei [4]): 100%
O=C(CN1CCCCC1)Nc1cc(Nc2ccnc3cc(Cl)ccc23)cc(C(=O)NCCN2CCOCC2)c1	> 546	58.6	> 32000	
CN(C)CCCNCc1cc(NC(=O)CN2CCCCC2)cc(Nc2ccnc3cc(Cl)ccc23)c1	174			
O=C(CN1CCCCC1)Nc1cc(CNCCN2CCCC2)cc(Nc2ccnc3cc(Cl)ccc23)c1	182			

Compound	selectivity ratio [1]	IC50 (Plasmodium falciparum [3]) [nM]	CC50 at 168 h [6] [nM]	also measured
CN1CCN(CCCNC(=O)OCc2cc(NC(=O)CN3CCCCC3)cc(Nc3ccnc4cc(Cl)ccc34)c2)CC1			6300	
CN(C)CCN(C)C(=O)c1cc(NC(=O)CN2CCCCC2)cc(Nc2ccnc3cc(Cl)ccc23)c1	851	18.8	16000	
O=C(CN1CCCCC1)Nc1cc(CNCCN2CCCCC2)cc(Nc2ccnc3cc(Cl)ccc23)c1	648	6.6		
O=C(CN1CCCCC1)Nc1cc(COC(=O)CCCCCN2CCCCC2)cc(Nc2ccnc3cc(Cl)ccc23)c1	456			
O=C(CN1CCCCC1)Nc1cc(COC(=O)NCCN2CCCCC2)cc(Nc2ccnc3cc(Cl)ccc23)c1	1120	11.2	12500	Activity (Mus musculus): Non-toxic; IC50 (Plasmodium falciparum [7]): 9.7 nM; IC50 (Plasmodium falciparum [8]): 19.4 nM; Activity (Plasmodium berghei [2]; route oral): 50%; Activity (Plasmodium berghei [4]): 100%
O=C(CN1CCCCC1)Nc1cc(Nc2ccnc3cc(Cl)ccc23)cc(C(=O)N2CCOCC2)c1	> 298	108	> 32000	
O=C(CN1CCCCC1)Nc1cc(Nc2ccnc3cc(Cl)ccc23)cc(C(=O)NCCN2CCCC2)c1	1024	16.6	17000	
O=C(CN1CCCCC1)Nc1cc(COC(=O)CCCCN2CCOCC2)cc(Nc2ccnc3cc(Cl)ccc23)c1	887			Activity (Mus musculus): Non-toxic; Activity (Plasmodium berghei [2]; route oral): 73%; Activity (Plasmodium berghei [4]): 99.8%
O=C(CN1CCCCC1)Nc1cc(Nc2ccnc3cc(Cl)ccc23)cc(C(=O)O)c1		> 1000	> 32000	
O=C(CN1CCCCC1)Nc1cc(Nc2ccnc3cc(Cl)ccc23)cc(C(=O)N2CCN(Cc3ccccc3)CC2)c1	296	50.6	15000	
O=C(CN1CCCCC1)Nc1cc(COC(=O)CCCCN2CCCCC2)cc(Nc2ccnc3cc(Cl)ccc23)c1	806			
CCN(CC)CCCNC(=O)OCc1cc(NC(=O)CN2CCCCC2)cc(Nc2ccnc3cc(Cl)ccc23)c1	434	14.5	6300	
O=C(CN1CCCCC1)Nc1cc(Nc2ccnc3cc(Cl)ccc23)cc(C(=O)N2CCN(c3ccccc3)CC2)c1	106	151	16000	
CN(C)CCNC(=O)c1cc(NC(=O)CN2CCCCC2)cc(Nc2ccnc3cc(Cl)ccc23)c1	478	31.4	15000	
CN(C)CCCNC(=O)c1cc(NC(=O)CN2CCCCC2)cc(Nc2ccnc3cc(Cl)ccc23)c1	> 177	181	> 32000	
